Results of several laboratories.
Protocols differ between the studies behind these lines.
Target: Mitogen-activated protein kinase kinase kinase 9 (MAP3K9, Homo sapiens, UniProt P80192)

The inhibition of `CNC(=O)c1cc(Oc2ccc(NC(=O)Nc3ccc(Cl)c(C(F)(F)F)c3)cc2)ccn1` is reported as -6% (enzyme activity; inhibitor; 0.3 µM).
With `O=C(NCCCNc1nc(Nc2cccc(CN3CCOCC3)c2)ncc1C1CC1)C1CCC1` the remaining activity was 19% (enzyme activity; inhibitor; radiometric; 1 µM).
The inhibition of `CCOc1cc(-c2nncn2C)ccc1Nc1ncc2cc(C)nc(NCC(C)(C)C)c2n1` is reported as 38% (enzyme activity; inhibitor; FRET; 1 µM).
`CC/C(=N\NC(=O)NCc1cccc(O)c1)c1ccc(O)c(C)c1O` gave an inhibition of 5.1% (enzyme activity; inhibitor; 0.1 µM).
With `Cc1cc(NC(=O)c2cccc3cc(-c4cccc5[nH]nc(N)c45)ccc23)ccc1F` the activity vs control was 96% (enzyme activity; inhibitor; 0.1 µM).
`NS(=O)(=O)c1ccc(CNc2ccnc(Nc3cccc(NC(=O)N4CCCC4)c3)n2)cc1` gave a remaining activity of 86% (enzyme activity; inhibitor; radiometric; 1 µM).
With `CN(C)CC#Cc1ccc(OCCCc2sc(N3CCc4cccc(C(=O)Nc5nc6ccccc6s5)c4C3)nc2C(=O)O)c(F)c1` the remaining binding was 92% (cell-free assay; competition with immobilised ligand; 1 µM).
`Cc1nn(CC(F)(F)F)cc1Nc1nccc(NCCCNC(=O)C2CCC2)n1` gave a remaining activity of 85% (enzyme activity; inhibitor; radiometric; 1 µM).
For `CNC(=O)Nc1ccc2c(c1)[C@@]1(CC2)OC(=O)N(CC(=O)N(Cc2ccc(F)cc2)[C@@H](C)C(F)(F)F)C1=O`, the remaining binding was 100% (cell-free assay; competition with immobilised ligand; 1 µM).
`O=C(NCCCNc1nc(Nc2cccc(NC(=O)N3CCCC3)c2)ncc1C1CC1)C1CCC1` has a remaining activity of 31% (enzyme activity; inhibitor; radiometric; 1 µM).
For `C[C@@H]1CN(c2cc(-c3nn(C)c4ccc(OC5(C)CC5)cc34)ncn2)C[C@H](C)O1`, the remaining binding was 100% (cell-free assay; competition with immobilised ligand; 1 µM).
`O=C1Nc2ccc(Cl)cc2C1=Cc1cc(Cl)c(O)c(Cl)c1` gave a remaining signal of 102% (cell-free assay; 0.5 µM).
`Cn1c(=O)n(-c2ccc(C(C)(C)C#N)cc2)c2c3cc(-c4cnc5ccccc5c4)ccc3ncc21` has a remaining activity of 67% (enzyme activity; inhibitor; 10 µM).
`NS(=O)(=O)c1ccc(CNc2nc(Nc3cccc(NC(=O)N4CCCC4)c3)ncc2Br)cc1` gave a remaining activity of 30% (enzyme activity; inhibitor; radiometric; 1 µM).
With `COc1cc(Nc2cnc(C#N)c(O[C@H](C)CN(C)C)n2)ncc1-c1cnn(C)c1` the remaining activity was 92% (enzyme activity; inhibitor; radiometric; 1 µM).
`Cc1ccc(C(=O)NCc2ccsc2)cc1C#Cc1cn(C(C)C)c2ncnc(N)c12` gave an activity vs control of 25% (enzyme activity; inhibitor; 1 µM).
`O=C1NC(=O)c2cc(Nc3ccc(F)cc3)c(Nc3ccc(F)cc3)cc21` gave a remaining signal of 102% (cell-free assay; 0.5 µM).
With `NS(=O)(=O)c1ccc(CNc2nc(Nc3cccc(CN4CCOCC4)c3)ncc2Br)cc1` the remaining activity was 25% (enzyme activity; inhibitor; radiometric; 1 µM).
The remaining signal of `Oc1cccc(-c2nc(N3CCOCC3)c3oc4ncccc4c3n2)c1` is reported as 103% (cell-free assay; 0.5 µM).
With `CCC(=O)N[C@H]1CC[C@@H](C(=O)N(C)c2ccc(-c3nc4ccccc4o3)cc2)C1` the remaining binding was 100% (cell-free assay; competition with immobilised ligand; 1 µM).
The inhibition of `c1ccc(CNc2nc(N3CCOc4ccccc43)nc3c2CCCC3)cc1` is reported as 3.8% (target engagement in cells; inhibitor; chemoproteomics; 20 mM).
The remaining binding of `CCS(=O)(=O)c1cc2cc(C[C@](O)(CC(C)(C)c3ccc(F)cc3C(N)=O)C(F)(F)F)[nH]c2cn1` is reported as 98% (cell-free assay; competition with immobilised ligand; 1 µM).
`COc1cc2ncnc(Nc3ccc(Oc4ccccc4)c(C)c3C)c2cc1OC` gave an inhibition of 1% (enzyme activity; inhibitor; 1 µM).
`Cc1c[nH]c2nccc(Oc3c(F)cc(Nc4cc(Cl)nc(N)n4)cc3F)c12` has a remaining binding of 89% (cell-free assay; competition with immobilised ligand; 0.1 µM).
The remaining activity of `O=C(NCCCNc1nc(Nc2cccc(NC(=O)N3CCCC3)c2)ncc1I)c1cccs1` is reported as 4% (enzyme activity; inhibitor; radiometric; 1 µM).
`CN(c1ccnc(CNc2nc(Nc3ccc4c(c3)CC(=O)N4)ncc2C(F)(F)F)n1)S(C)(=O)=O` gave a remaining binding of 41% (cell-free assay; competition with immobilised ligand; 1 µM).
The remaining activity of `NS(=O)(=O)c1ccc(CNc2nc(Nc3cccc(NC(=O)N4CCCC4)c3)ncc2C2CC2)cc1` is reported as 89% (enzyme activity; inhibitor; radiometric; 1 µM).
For `O=C(O)[C@H]1[C@H](Cn2nnc3ccccc3c2=O)CC[C@@H]1C(=O)c1ccc(OCCC2CCOCC2)cc1`, the remaining binding was 81% (cell-free assay; competition with immobilised ligand; 1 µM).
For `Cc1ccc(Nc2nccc(N(C)c3ccc4c(C)n(C)nc4c3)n2)cc1S(N)(=O)=O`, the inhibition was 88% (enzyme activity; inhibitor; 0.3 µM).
